Test results published in ChEMBL document CHEMBL5034042 (ACS Med Chem Lett, 2022).

Columns and labels:
[1] = biological target: T1, Trace amine-associated receptor 1 (Homo sapiens, UniProt Q96RJ0); test: Agonist activity at recombinant human TAAR1 expressed in CHO-K1 cells assessed as increase in intracellular cAMP incubated for 30 mins by HTRF analysis; assay type: functional, cell-based
T1 sequence (Q96RJ0 whole entry): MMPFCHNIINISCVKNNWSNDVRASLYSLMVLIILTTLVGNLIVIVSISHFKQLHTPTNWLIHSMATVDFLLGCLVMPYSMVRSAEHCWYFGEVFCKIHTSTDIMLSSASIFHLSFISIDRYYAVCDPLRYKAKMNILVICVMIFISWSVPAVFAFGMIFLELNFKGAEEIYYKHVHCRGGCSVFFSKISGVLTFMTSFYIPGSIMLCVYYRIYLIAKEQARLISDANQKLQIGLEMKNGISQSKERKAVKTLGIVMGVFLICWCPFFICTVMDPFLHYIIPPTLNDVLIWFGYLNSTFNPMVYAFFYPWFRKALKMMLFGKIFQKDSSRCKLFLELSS
How it was run: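 Human TAAR1 agonism was measured in a single study under identical conditions.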

[2] = biological target: T2, Trace amine-associated receptor 1 (Homo sapiens) (UniProt Q96RJ0); test: Agonist activity at recombinant human TAAR1 expressed in CHO-K1 cells assessed as maximal increase in intracellular cAMP incubated for 30 mins by HTRF analysis relative to control; assay type: functional, cell-based; conditions: filed as agonist
T2 sequence (whole entry): T1 sequence (Q96RJ0 whole entry)
How it was run: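 Maximal response (Emax) is expressed relative to a p-tyramine control applied to each plate. Values were run in triplicate under identical conditions in a single study and are reported as mean ± SEM (n = 3).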

SMILES	EC50 [1] [µM]	Emax [2] [%]
NC[C@@H](O)c1ccc(O)cc1	4.11	108
NCCc1c[nH]c2ccc(O)cc12 [SEROTONIN]	35.1	75
CNCC1OCCCc2ccsc21 (racemic)	0.321	113
NCC[C@@H]1OCCc2ccsc21	0.233	105
CNCCc1ccccc1	0.151	111
c1cc2c(s1)[C@H](CN1CCCC1)OCC2	7.2	113
CN(C)C[C@@H]1OCCc2ccsc21	0.203	112
CNC[C@H](O)c1ccc(O)cc1	4.73	113
NCCc1c[nH]c2ccccc12 [TRYPTAMINE]	2.21	102
NC[C@@H]1OCCc2ccsc21	0.0035	110
NCCc1ccsc1	0.025	112
CNC[C@@H]1OCCc2sccc21	0.113	110
NCCc1cccc(O)c1	0.339	109
CNC[C@]1(C)OCCc2ccsc21	45.7	95
NCCc1ccccc1 [PHENETHYLAMINE]	0.015	111
NCC(O)c1ccc(O)c(O)c1 (configuration not stated)	12.2	99
NCCc1ccc(Oc2ccc(O)cc2)c(I)c1	0.225	105
NCC1OCCCc2ccsc21 (racemic)	0.065	111
NC[C@H](O)c1ccc(O)cc1	1.57	116
NCCc1ccc(O)cc1 [TYRAMINE]	0.076	111
NCCc1cccs1	0.0083	113
COc1cc(CCN)ccc1O	0.308	101
CNCC1OCCc2cscc21 (configuration not stated)	0.29	112
NCCc1ccc(O)c(O)c1		97
